Non-standard residues stand in square brackets, D forms with d. Residues, ends and D or L forms follow the SMILES beside them. *: point of attachment. OBzl(3,5-(CF3)2) = FC(F)(F)c1cc(CO*)cc(C(F)(F)F)c1; Phe(4-Cl) = N[C@@H](Cc1ccc(Cl)cc1)C(=O)O; Phe(4-F) = N[C@@H](Cc1ccc(F)cc1)C(=O)O; Nle = CCCC[C@H](N)C(=O)O; βAla = NCCC(=O)O
Columns and labels:
[1] = target: Substance-P receptor (Cavia porcellus) (UniProt P30547); assay: Antagonist activity at NK1 receptor in guinea pig ileum assessed as inhibition of substance P-induced muscle contraction in presence of naloxone; assay type: tissue-based
[2] = target: T1, Delta-type opioid receptor (Homo sapiens, UniProt P41143); assay: Agonist activity at human delta opioid receptor transfected in HN9.10 cells by [35S]GTPgammaS binding assay; assay type: functional, cell-based
Outline: (§1)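 Membranes from transfected HN9.10 cells constitutively expressing human DOR or rat MOR. EC50 comes from non-linear regression of at least two independent experiments in duplicate. Emax = [Total bound − Basal]/[Basal − Non-specific] × 100.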

[3] = target: Delta-type opioid receptor (Mus musculus, UniProt P32300); assay: Agonist activity at delta opioid receptor in mouse vas deferens assessed as inhibition of electrically-stimulated muscle contraction
Outline: (§2)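 Electrically stimulated isolated tissue (mouse vas deferens or guinea pig ileum).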

[4] = target: Mu-type opioid receptor (Cavia porcellus, UniProt P97266); assay: Agonist activity at mu opioid receptor in guinea pig ileum assessed as inhibition of electrically-stimulated muscle contraction; assay type: tissue-based; outline: as §2
[5] = target: Substance-P receptor (Rattus norvegicus, UniProt P14600); assay: Displacement of [3H]-substance P from rat NK1 receptor transfected in CHO cells; assay type: cell-based
[6] = target: Mu-type opioid receptor (Rattus norvegicus) (UniProt P33535); assay: (§3) Agonist activity at rat mu opioid receptor transfected in HN9.10 cells by [35S]GTPgammaS binding assay; assay type: functional, cell-based; outline: as §1
[7] = Ratio of Ki for rat NK1 receptor to Ki for human NK1 receptor
[8] = Selectivity ratio of Ki for rat mu opioid receptor to Ki for human delta opioid receptor
[9] = target: T1, Delta-type opioid receptor; assay: Displacement of [3H]-DPDPE from human delta opioid receptor transfected in HN9.10 cells; assay type: cell-based
[10] = target: Mu-type opioid receptor (Rattus norvegicus, UniProt P33535); assay: as §3; assay type: functional, cell-based; outline: as §1
[11] = target: Delta-type opioid receptor (Mus musculus) (UniProt P32300); assay: Agonist activity at delta opioid receptor in mouse vas deferens assessed as inhibition of electrically-stimulated muscle contraction at 1 uM relative to control
[12] = target: Mu-type opioid receptor (Cavia porcellus) (UniProt P97266); assay: Agonist activity at mu opioid receptor in guinea pig ileum assessed as inhibition of electrically-stimulated muscle contraction at 1 uM relative to control; assay type: tissue-based
Sequence of Mu-type opioid receptor (Cavia porcellus) (P97266 whole entry): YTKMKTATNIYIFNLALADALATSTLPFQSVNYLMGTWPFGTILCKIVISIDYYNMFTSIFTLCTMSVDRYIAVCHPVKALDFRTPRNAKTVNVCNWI

Sequence of Mu-type opioid receptor (Rattus norvegicus) (P33535 whole entry): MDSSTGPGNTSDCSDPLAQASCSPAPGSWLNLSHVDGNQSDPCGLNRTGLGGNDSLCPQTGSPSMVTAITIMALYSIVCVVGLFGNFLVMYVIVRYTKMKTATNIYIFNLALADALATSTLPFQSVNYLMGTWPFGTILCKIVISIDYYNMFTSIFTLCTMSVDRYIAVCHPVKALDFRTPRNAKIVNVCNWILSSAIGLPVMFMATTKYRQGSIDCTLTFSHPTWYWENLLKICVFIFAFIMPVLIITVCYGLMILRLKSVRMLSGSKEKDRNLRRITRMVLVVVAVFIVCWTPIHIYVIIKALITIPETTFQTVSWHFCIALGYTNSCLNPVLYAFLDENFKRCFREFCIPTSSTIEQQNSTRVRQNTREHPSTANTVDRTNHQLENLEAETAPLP
Sequence of Substance-P receptor (P14600 whole entry): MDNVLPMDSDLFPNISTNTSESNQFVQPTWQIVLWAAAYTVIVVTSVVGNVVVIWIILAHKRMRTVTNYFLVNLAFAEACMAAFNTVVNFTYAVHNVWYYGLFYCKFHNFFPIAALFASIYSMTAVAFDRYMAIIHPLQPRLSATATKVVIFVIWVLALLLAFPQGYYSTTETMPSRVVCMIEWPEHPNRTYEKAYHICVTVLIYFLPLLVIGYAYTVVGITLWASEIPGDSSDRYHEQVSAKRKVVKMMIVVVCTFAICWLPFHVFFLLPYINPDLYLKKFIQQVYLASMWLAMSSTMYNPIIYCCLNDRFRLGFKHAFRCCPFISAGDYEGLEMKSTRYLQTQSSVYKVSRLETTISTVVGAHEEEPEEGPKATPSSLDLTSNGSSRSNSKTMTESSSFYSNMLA
T1 sequence (P41143 whole entry): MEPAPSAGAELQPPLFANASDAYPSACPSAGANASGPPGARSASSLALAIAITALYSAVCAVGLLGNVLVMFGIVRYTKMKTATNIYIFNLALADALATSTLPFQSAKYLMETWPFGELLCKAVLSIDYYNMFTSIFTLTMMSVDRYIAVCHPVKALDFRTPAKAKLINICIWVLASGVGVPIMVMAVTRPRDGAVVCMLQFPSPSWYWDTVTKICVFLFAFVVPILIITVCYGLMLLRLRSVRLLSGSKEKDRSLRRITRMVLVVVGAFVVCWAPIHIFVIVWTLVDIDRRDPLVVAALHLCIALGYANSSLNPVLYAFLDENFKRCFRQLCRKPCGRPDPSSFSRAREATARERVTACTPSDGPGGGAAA
Sequence of Substance-P receptor (Cavia porcellus) (P30547 whole entry): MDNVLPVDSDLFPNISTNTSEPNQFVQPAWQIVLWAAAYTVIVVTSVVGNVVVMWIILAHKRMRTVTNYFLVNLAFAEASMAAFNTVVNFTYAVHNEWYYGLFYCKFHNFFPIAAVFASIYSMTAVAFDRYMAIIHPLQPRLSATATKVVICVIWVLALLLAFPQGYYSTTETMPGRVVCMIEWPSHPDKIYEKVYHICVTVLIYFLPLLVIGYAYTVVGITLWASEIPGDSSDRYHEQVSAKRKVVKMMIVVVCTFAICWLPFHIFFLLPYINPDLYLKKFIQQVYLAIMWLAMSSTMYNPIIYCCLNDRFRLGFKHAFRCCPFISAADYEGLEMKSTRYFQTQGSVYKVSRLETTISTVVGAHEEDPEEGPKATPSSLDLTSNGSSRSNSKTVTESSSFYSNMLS
Sequence of Delta-type opioid receptor (Mus musculus, UniProt P32300) (P32300 whole entry): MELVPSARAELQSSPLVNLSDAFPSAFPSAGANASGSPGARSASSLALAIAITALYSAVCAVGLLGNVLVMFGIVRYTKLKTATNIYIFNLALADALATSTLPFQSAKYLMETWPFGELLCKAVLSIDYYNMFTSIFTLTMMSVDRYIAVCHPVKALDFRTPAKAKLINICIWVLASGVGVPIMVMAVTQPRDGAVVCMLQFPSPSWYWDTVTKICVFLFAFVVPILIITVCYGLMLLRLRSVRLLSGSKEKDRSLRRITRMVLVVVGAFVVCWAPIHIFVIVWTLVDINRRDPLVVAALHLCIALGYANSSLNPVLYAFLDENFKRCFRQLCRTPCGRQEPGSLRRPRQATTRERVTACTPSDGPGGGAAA
Sequence of Mu-type opioid receptor (Cavia porcellus, UniProt P97266) (P97266 whole entry): as the sequence (P97266 whole entry) above
Sequence of Mu-type opioid receptor (Rattus norvegicus, UniProt P33535) (P33535 whole entry): as the sequence (P33535 whole entry) above
Sequence of Delta-type opioid receptor (Mus musculus) (P32300 whole entry): as the sequence (P32300 whole entry) above

With `Cc1cc(O)cc(C)c1C[C@H](N)C(=O)N[C@H](C)C(=O)N[C@@H](Cc1c[nH]c2ccccc12)C(=O)OCc1cc(C(F)(F)F)cc(C(F)(F)F)c1` as the molecule, how does the Ke [1] read?
The Ke was 110 nM.

What about the EC50 [2] of the same molecule?
Its EC50 is 0.012 µM.

With `C[C@@H](NC(=O)[C@@H](N)Cc1ccc(O)cc1)C(=O)NCC(=O)N[C@@H](Cc1ccc(Cl)cc1)C(=O)NCC(=O)N[C@@H](Cc1c[nH]c2ccccc12)C(=O)OCc1cc(C(F)(F)F)cc(C(F)(F)F)c1` (H-Y[dA]G[Phe(4-Cl)]GW-{OBzl(3,5-(CF3)2)}) as the molecule, how does the Ke [1] read?
Its Ke is 30 nM.

Which IC50 [3] does the source give for `C[C@@H](NC(=O)[C@@H](N)Cc1ccc(O)cc1)C(=O)NCC(=O)N[C@@H](Cc1ccccc1)C(=O)NCCC(=O)N[C@@H](Cc1c[nH]c2ccccc12)C(=O)OCc1cc(C(F)(F)F)cc(C(F)(F)F)c1` (H-Y[dA]GF[βAla]W-{OBzl(3,5-(CF3)2)}) here?
Its IC50 is 0.013 µM.

And the Ke [1]?
The Ke was 250 nM.

For `Cc1cc(O)cc(C)c1C[C@H](N)C(=O)N[C@H](C)C(=O)N[C@@H](Cc1c[nH]c2ccccc12)C(=O)NCc1cc(C(F)(F)F)cc(C(F)(F)F)c1`, which Ke [1] is on record?
The Ke was 22 nM.

What about the Emax [2] of the same molecule?
The Emax was 50%.

With `C[C@@H](NC(=O)[C@@H](N)Cc1ccc(O)cc1)C(=O)NCC(=O)N[C@@H](Cc1c[nH]c2ccccc12)C(=O)OCc1cc(C(F)(F)F)cc(C(F)(F)F)c1` (H-Y[dA]GW-{OBzl(3,5-(CF3)2)}) as the molecule, how does the IC50 [4] read?
Its IC50 is 0.84 µM.

And the Ki [5]?
The Ki was 0.015 µM.

And the Emax [6]?
Its Emax is 34%.

And the Ratio Ki [7]?
The Ratio Ki was 500.

What about the Ke [1] of the same molecule?
The Ke was 5 nM.

And the Ratio Ki [8]?
Its Ratio Ki is 0.16.

And the Emax [2]?
The Emax was 33%.

What about the Ki [9] of the same molecule?
The Ki was 0.31 µM.

With `C[C@@H](NC(=O)[C@@H](N)Cc1ccc(O)cc1)C(=O)NCC(=O)N[C@@H](Cc1ccc(F)cc1)C(=O)OCc1cc(C(F)(F)F)cc(C(F)(F)F)c1` as the molecule, how does the IC50 [4] read?
The IC50 was 0.21 µM.

What about the Ki [5] of the same molecule?
The Ki was 0.23 µM.

What about the IC50 [3] of the same molecule?
Its IC50 is 0.18 µM.

What about the Emax [6] of the same molecule?
Its Emax is 58%.

What about the Ke [1] of the same molecule?
Its Ke is 52 nM.

What about the EC50 [2] of the same molecule?
The EC50 was 0.0067 µM.

What about the Emax [2] of the same molecule?
Its Emax is 78%.

What about the Ki [9] of the same molecule?
The Ki was 0.056 µM.

Which Ke [1] does the source give for `C[C@@H](NC(=O)[C@@H](N)Cc1ccc(O)cc1)C(=O)NCC(=O)N[C@@H](Cc1ccc(F)cc1)C(=O)NCC(=O)N[C@@H](Cc1c[nH]c2ccccc12)C(=O)OCc1cc(C(F)(F)F)cc(C(F)(F)F)c1` (H-Y[dA]G[Phe(4-F)]GW-{OBzl(3,5-(CF3)2)}) here?
The Ke was 10 nM.

With `CCCC[C@H](NC(=O)[C@H](Cc1ccccc1)NC(=O)CNC(=O)[C@@H](C)NC(=O)[C@@H](N)Cc1ccc(O)cc1)C(=O)N[C@@H](Cc1c[nH]c2ccccc12)C(=O)OCc1cc(C(F)(F)F)cc(C(F)(F)F)c1` (H-Y[dA]GF[Nle]W-{OBzl(3,5-(CF3)2)}) as the molecule, how does the Ke [1] read?
The Ke was 13 nM.

With `C[C@@H](NC(=O)[C@@H](N)Cc1ccc(O)cc1)C(=O)NCC(=O)N[C@@H](Cc1ccccc1)C(=O)N[C@@H](Cc1c[nH]c2ccccc12)C(=O)OCc1cc(C(F)(F)F)cc(C(F)(F)F)c1` (H-Y[dA]GFW-{OBzl(3,5-(CF3)2)}) as the molecule, how does the Emax [6] read?
The Emax was 14%.

And the Ke [1]?
Its Ke is 38 nM.

Which Ki [5] does the source give for `C[C@@H](NC(=O)[C@@H](N)Cc1ccc(O)cc1)C(=O)N[C@@H](Cc1c[nH]c2ccccc12)C(=O)OCc1cc(C(F)(F)F)cc(C(F)(F)F)c1` here?
The Ki was 0.0029 µM.

And the EC50 [10]?
Its EC50 is 0.17 µM.

What about the Emax [6] of the same molecule?
Its Emax is 26%.

And the Ratio Ki [7]?
The Ratio Ki was 730.

What about the Ke [1] of the same molecule?
Its Ke is 49 nM.

What about the Ratio Ki [8] of the same molecule?
Its Ratio Ki is 1.8.

What about the inhibition [11] of the same molecule?
Its inhibition is 5.5%.

What about the Emax [2] of the same molecule?
The Emax was 36%.

What about the inhibition [12] of the same molecule?
The inhibition was 3.3%.

Reference: ChEMBL document CHEMBL3608260 (Bioorg Med Chem Lett, 2015)
